Data: ChEMBL document CHEMBL1151206, “Glycosidase-inhibiting pyrrolidines and pyrrolizidines with a long side chain in Scilla peruviana” (J Nat Prod, 2004)

system: maltase-glucoamylase (Rattus norvegicus); assay: Inhibition of rat intestinal maltase at 1000 uM by spectrophotometry

| SMILES | inhibition [%] |
| --- | --- |
| CC(O)CC[C@@H]1C[C@@H](O)[C@@H]2[C@@H](O)[C@H](O)[C@@H](CO)N12 (stereo partly specified) | < 50 |
| CC(O)CC[C@@H]1CC[C@@H]2[C@@H](O)[C@H](O)[C@@H](CO)N12 (stereo partly specified) | < 50 |

system: Penicillium decumbens; assay: Inhibition of Penicillium decumbens alpha-L-rhamnosidase at 1000 uM by spectrophotometry
Procedure, shortened: (§1)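 Commercial enzymes (P. decumbens alpha-L-rhamnosidase at pH 4.5, bovine epididymis alpha-L-fucosidase at pH 5.5, coffee bean alpha-galactosidase at pH 6.5) were incubated with 2 mM p-nitrophenyl glycoside in a 1 mL reaction. The reaction was stopped with 2 mL of 400 mM Na2CO3 and p-nitrophenol was read at 400 nm.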

| SMILES | inhibition [%] |
| --- | --- |
| CC(O)CC[C@@H]1C[C@@H](O)[C@@H]2[C@@H](O)[C@H](O)[C@@H](CO)N12 (stereo partly specified) | < 50 |
| CC(O)CC[C@@H]1CC[C@@H]2[C@@H](O)[C@H](O)[C@@H](CO)N12 (stereo partly specified) | < 50 |

system: Saccharomyces cerevisiae; assay: Inhibition of yeast alpha-glucosidase at 1000 uM by spectrophotometry

| SMILES | inhibition [%] |
| --- | --- |
| CC(O)CC[C@@H]1CC[C@@H]2[C@@H](O)[C@H](O)[C@@H](CO)N12 (stereo partly specified) | < 50 |

target: not listed separately; assay: Inhibition of Caldocellum saccharolyticum beta-glucosidase by spectrophotometry; set-up: species or system Caldicellulosiruptor saccharolyticus
Procedure, shortened: (§2)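 Commercial enzyme assayed with the matching p-nitrophenyl glycoside (2 mM) in a 1 mL reaction, at pH 5.0 for the C. saccharolyticum and almond beta-glucosidases, pH 6.8 for bovine liver beta-galactosidase and pH 6.8 for yeast alpha-glucosidase. The reaction was stopped with 2 mL of 400 mM Na2CO3 and released p-nitrophenol was read at 400 nm. IC50 was determined.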

| SMILES | IC50 [µM] |
| --- | --- |
| CC(O)CC[C@@H]1C[C@@H](O)[C@@H]2[C@@H](O)[C@H](O)[C@@H](CO)N12 (stereo partly specified) | 200 |
| CC(O)CC[C@@H]1CC[C@@H]2[C@@H](O)[C@H](O)[C@@H](CO)N12 (stereo partly specified) | 136 |

target: T1, Lysosomal acid glucosylceramidase (Homo sapiens) (UniProt P04062); assay: Inhibition of human placental beta-glucocerebrosidase at 1000 uM by spectrophotometry
T1 sequence (whole entry): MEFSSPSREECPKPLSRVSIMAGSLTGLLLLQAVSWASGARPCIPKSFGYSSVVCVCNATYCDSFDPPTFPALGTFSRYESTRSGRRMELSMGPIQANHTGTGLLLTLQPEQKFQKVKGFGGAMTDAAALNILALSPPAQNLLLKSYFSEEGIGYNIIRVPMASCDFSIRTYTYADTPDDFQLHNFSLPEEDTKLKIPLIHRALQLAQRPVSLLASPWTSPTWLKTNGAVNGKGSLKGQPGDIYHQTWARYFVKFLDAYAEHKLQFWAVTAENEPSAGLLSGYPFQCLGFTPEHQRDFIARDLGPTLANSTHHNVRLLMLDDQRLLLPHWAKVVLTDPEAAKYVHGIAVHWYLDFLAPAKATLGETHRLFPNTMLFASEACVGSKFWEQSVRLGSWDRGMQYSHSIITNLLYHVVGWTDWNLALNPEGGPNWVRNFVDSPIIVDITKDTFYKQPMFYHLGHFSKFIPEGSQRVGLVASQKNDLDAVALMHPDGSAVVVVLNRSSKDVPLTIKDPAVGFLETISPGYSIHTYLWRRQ

| SMILES | inhibition [%] |
| --- | --- |
| CC(O)CC[C@@H]1C[C@@H](O)[C@@H]2[C@@H](O)[C@H](O)[C@@H](CO)N12 (stereo partly specified) | < 50 |
| CC(O)CC[C@@H]1CC[C@@H]2[C@@H](O)[C@H](O)[C@@H](CO)N12 (stereo partly specified) | < 50 |

target: T2, Tissue alpha-L-fucosidase (Bos taurus) (UniProt Q2KIM0); assay: Inhibition of bovine epididymis alpha-L-fucosidase at 1000 uM by spectrophotometry
T2 sequence (whole entry): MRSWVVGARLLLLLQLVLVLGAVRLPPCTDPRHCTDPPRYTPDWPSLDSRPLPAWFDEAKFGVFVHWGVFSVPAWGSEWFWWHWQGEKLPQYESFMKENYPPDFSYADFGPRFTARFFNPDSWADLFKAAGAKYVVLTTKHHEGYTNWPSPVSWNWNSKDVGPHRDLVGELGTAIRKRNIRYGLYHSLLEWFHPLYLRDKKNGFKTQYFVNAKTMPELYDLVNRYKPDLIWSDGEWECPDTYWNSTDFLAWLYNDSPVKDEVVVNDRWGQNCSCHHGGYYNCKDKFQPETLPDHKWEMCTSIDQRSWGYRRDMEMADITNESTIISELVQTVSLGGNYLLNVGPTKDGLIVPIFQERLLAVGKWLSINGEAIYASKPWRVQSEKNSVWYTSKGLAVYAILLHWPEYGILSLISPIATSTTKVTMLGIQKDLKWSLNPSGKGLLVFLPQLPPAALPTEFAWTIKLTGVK
Procedure, shortened: as §1

| SMILES | inhibition [%] |
| --- | --- |
| CC(O)CC[C@@H]1C[C@@H](O)[C@@H]2[C@@H](O)[C@H](O)[C@@H](CO)N12 (stereo partly specified) | < 50 |
| CC(O)CC[C@@H]1CC[C@@H]2[C@@H](O)[C@H](O)[C@@H](CO)N12 (stereo partly specified) | < 50 |

target: T3, Beta-galactosidase (Bos taurus, UniProt Q58D55); assay: Inhibition of bovine liver beta-galactosidase by spectrophotometry
T3 sequence (Q58D55 whole entry): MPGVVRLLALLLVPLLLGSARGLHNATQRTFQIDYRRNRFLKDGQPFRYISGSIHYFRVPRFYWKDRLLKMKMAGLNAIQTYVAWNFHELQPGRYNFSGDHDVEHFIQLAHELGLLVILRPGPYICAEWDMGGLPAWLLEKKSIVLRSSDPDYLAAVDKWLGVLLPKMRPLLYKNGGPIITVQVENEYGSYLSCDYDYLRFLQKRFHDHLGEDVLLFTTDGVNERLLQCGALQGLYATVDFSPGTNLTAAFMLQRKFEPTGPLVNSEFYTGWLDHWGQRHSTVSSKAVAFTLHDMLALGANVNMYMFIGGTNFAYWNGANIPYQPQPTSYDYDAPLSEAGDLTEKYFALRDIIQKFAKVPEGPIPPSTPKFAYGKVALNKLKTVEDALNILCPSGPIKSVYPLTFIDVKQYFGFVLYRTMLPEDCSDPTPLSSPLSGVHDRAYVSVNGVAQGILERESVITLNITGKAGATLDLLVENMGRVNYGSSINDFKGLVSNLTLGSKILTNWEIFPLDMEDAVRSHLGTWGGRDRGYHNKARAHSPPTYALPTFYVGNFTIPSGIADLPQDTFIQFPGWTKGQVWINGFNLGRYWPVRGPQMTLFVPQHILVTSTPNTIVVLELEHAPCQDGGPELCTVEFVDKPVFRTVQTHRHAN
Procedure, shortened: as §2

| SMILES | IC50 [µM] |
| --- | --- |
| CC(O)CC[C@@H]1C[C@@H](O)[C@@H]2[C@@H](O)[C@H](O)[C@@H](CO)N12 (stereo partly specified) | 320 |

species on record: Rattus norvegicus; assay: Inhibition of rat epididymis alpha-mannosidase at 1000 uM by spectrophotometry
Procedure, shortened: (§3)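 Enzyme source was rat epididymal fluid purified from epididymis, assayed at pH 5.2 with 2 mM of the relevant p-nitrophenyl glycoside in a 1 mL reaction. The reaction was stopped with 2 mL of 400 mM Na2CO3 and p-nitrophenol was measured at 400 nm.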

| SMILES | inhibition [%] |
| --- | --- |
| CC(O)CC[C@@H]1C[C@@H](O)[C@@H]2[C@@H](O)[C@H](O)[C@@H](CO)N12 (stereo partly specified) | < 50 |
| CC(O)CC[C@@H]1CC[C@@H]2[C@@H](O)[C@H](O)[C@@H](CO)N12 (stereo partly specified) | < 50 |

system: Oryza sativa; assay: Inhibition of rice alpha-glucosidase at 1000 uM by spectrophotometry

| SMILES | inhibition [%] |
| --- | --- |
| CC(O)CC[C@@H]1C[C@@H](O)[C@@H]2[C@@H](O)[C@H](O)[C@@H](CO)N12 (stereo partly specified) | < 50 |
| CC(O)CC[C@@H]1CC[C@@H]2[C@@H](O)[C@H](O)[C@@H](CO)N12 (stereo partly specified) | < 50 |

target: T4, Beta-mannosidase (Rattus norvegicus) (UniProt Q4FZV0); assay: Inhibition of rat epididymis beta-mannosidase at 1000 uM by spectrophotometry
T4 sequence (whole entry): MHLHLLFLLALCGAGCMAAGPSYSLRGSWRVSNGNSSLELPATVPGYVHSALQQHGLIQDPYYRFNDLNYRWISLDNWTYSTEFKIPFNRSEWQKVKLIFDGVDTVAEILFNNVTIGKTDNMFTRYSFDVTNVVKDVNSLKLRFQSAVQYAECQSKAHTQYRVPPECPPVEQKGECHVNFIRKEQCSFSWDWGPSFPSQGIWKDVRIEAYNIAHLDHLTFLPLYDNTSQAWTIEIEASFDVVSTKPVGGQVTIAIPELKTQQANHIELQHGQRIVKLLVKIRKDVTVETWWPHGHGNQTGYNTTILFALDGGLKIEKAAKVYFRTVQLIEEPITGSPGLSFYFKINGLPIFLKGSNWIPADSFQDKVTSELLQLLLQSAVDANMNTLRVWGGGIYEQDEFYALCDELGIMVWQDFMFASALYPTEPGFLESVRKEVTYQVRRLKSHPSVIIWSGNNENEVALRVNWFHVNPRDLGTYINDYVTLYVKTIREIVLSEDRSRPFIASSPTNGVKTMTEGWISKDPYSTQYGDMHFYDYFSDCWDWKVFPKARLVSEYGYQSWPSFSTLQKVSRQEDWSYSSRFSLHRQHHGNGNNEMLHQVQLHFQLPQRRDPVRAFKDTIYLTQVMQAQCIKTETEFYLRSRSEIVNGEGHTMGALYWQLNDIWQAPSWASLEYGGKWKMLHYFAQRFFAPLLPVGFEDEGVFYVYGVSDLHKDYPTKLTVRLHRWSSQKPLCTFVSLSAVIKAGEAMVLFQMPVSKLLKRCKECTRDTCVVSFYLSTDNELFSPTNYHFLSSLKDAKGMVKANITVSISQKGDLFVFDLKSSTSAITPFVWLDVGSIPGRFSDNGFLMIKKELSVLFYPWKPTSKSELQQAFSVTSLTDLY

| SMILES | inhibition [%] |
| --- | --- |
| CC(O)CC[C@@H]1C[C@@H](O)[C@@H]2[C@@H](O)[C@H](O)[C@@H](CO)N12 (stereo partly specified) | < 50 |
| CC(O)CC[C@@H]1CC[C@@H]2[C@@H](O)[C@H](O)[C@@H](CO)N12 (stereo partly specified) | < 50 |

target: T5, Beta-galactosidase (Bos taurus) (UniProt Q58D55); assay: Inhibition of bovine liver beta-galactosidase at 1000 uM by spectrophotometry
T5 sequence (whole entry): T3 sequence (Q58D55 whole entry)

| SMILES | inhibition [%] |
| --- | --- |
| CC(O)CC[C@@H]1CC[C@@H]2[C@@H](O)[C@H](O)[C@@H](CO)N12 (stereo partly specified) | < 50 |

target: not listed separately; assay: Inhibition of yeast alpha-glucosidase by spectrophotometry; set-up: species or system Saccharomyces cerevisiae
Procedure, shortened: as §2

| SMILES | IC50 [µM] |
| --- | --- |
| CC(O)CC[C@@H]1C[C@@H](O)[C@@H]2[C@@H](O)[C@H](O)[C@@H](CO)N12 (stereo partly specified) | 6.6 |

target: not listed separately; assay: Inhibition of almond beta-glucosidase by spectrophotometry; set-up: species or system Prunus dulcis
Procedure, shortened: as §2

| SMILES | IC50 [µM] |
| --- | --- |
| CC(O)CC[C@@H]1CC[C@@H]2[C@@H](O)[C@H](O)[C@@H](CO)N12 (stereo partly specified) | 49 |

target: Alpha-galactosidase (Coffea arabica) (UniProt Q42656); assay: Inhibition of coffee bean alpha-galactosidase at 1000 uM by spectrophotometry
Procedure, shortened: as §1

Chain of Alpha-galactosidase (Coffea arabica) (Q42656 16-378 limits assumed): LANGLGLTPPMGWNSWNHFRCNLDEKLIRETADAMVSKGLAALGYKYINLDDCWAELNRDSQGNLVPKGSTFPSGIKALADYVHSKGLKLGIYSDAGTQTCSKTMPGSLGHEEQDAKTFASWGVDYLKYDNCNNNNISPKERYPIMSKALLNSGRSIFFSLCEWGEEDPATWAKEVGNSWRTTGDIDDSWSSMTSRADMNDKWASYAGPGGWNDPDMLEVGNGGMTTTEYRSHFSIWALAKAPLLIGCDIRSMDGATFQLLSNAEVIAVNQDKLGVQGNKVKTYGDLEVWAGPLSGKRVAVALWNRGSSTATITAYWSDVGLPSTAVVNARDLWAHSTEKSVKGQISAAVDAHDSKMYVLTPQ

| SMILES | inhibition [%] |
| --- | --- |
| CC(O)CC[C@@H]1C[C@@H](O)[C@@H]2[C@@H](O)[C@H](O)[C@@H](CO)N12 (stereo partly specified) | < 50 |
| CC(O)CC[C@@H]1CC[C@@H]2[C@@H](O)[C@H](O)[C@@H](CO)N12 (stereo partly specified) | < 50 |

species on record: Rattus norvegicus; assay: Inhibition of rat epididymis beta-galactosidase at 1000 uM by spectrophotometry
Procedure, shortened: as §3

| SMILES | inhibition [%] |
| --- | --- |
| CC(O)CC[C@@H]1C[C@@H](O)[C@@H]2[C@@H](O)[C@H](O)[C@@H](CO)N12 (stereo partly specified) | < 50 |
| CC(O)CC[C@@H]1CC[C@@H]2[C@@H](O)[C@H](O)[C@@H](CO)N12 (stereo partly specified) | < 50 |

system: Prunus dulcis; assay: Inhibition of almond beta-glucosidase at 1000 uM by spectrophotometry

| SMILES | inhibition [%] |
| --- | --- |
| CC(O)CC[C@@H]1C[C@@H](O)[C@@H]2[C@@H](O)[C@H](O)[C@@H](CO)N12 (stereo partly specified) | < 50 |
